Assay results: ChEMBL document CHEMBL2417530, “Coumarin derivatives protect against ischemic brain injury in rats” (Eur J Med Chem, 2013)
The source made the active and inactive calls. The rule behind the calls is not given here.

Columns and labels:
Rattus norvegicus [1] = experiment: In vivo neuroprotective activity in iv dosed Sprague-Dawley rat transient middle cerebral artery occlusion model assessed as suppression of neuronal loss in cerebral cortex measured 24 hrs post reperfusion by nissl staining assay; type: functional, organism-based
Procedure, shortened: (§1)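 After 60 min transient MCAO with iv treatment at reperfusion, rats were perfused at 24 h with PBS, then 4% buffered paraformaldehyde. Brains were paraffin-embedded and coronal sections stained with 0.5% cresyl fast violet (Nissl). Cortex and hippocampus were examined at 200×.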

Rattus norvegicus [2] = experiment: In vivo neuroprotective activity in iv dosed Sprague-Dawley rat transient middle cerebral artery occlusion model assessed as reduction of infarct size measured 24 hrs post reperfusion by TTC staining assay; type: functional, organism-based
Procedure, shortened: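 Male Sprague-Dawley rats, 7 weeks, 260–280 g, under 10% chloral hydrate ip. Right MCA occluded 60 min by tip-burned 4-0 nylon thread via common carotid, then reperfused. Saline or drug given iv at reperfusion, ethanol as cosolvent. Killed 24 h later; six 2 mm slices in 1% TTC in PBS, 37 °C, 30 min. Infarct area traced as % of total area; n = 12.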

[3] = Tmax in Sprague-Dawley rat cortex at 2 x 10^-5 mol/kg, iv by LC-MS analysis; type: ADME, organism-based; conditions: 2e-05 mol/kg
Procedure, shortened: (§2)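 Male Sprague-Dawley rats (260-280 g, n = 4) given a single iv dose of 6 mg/kg. Blood was taken from the jugular vein into heparin tubes under ether, and plasma was spun out and stored at -70 °C. After saline perfusion, cortex was homogenized in 2 volumes of water. Samples were precipitated with acetonitrile with internal standard added and quantified by LC-MS against a weighted linear calibration.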

[4] = Volume of distribution in Sprague-Dawley rat cortex at 2 x 10^-5 mol/kg, iv by LC-MS analysis; type: ADME, organism-based; conditions: 2e-05 mol/kg; procedure, shortened: as §2
[5] = Cmax in Sprague-Dawley rat plasma at 2 x 10^-5 mol/kg, iv measured at 2 mins by LC-MS analysis; type: ADME, organism-based; conditions: 2e-05 mol/kg; procedure, shortened: as §2
[6] = Cytotoxicity against rat PC12 cells assessed as cell proliferation at 10 uM by MTT assay relative to control; type: cell-based, PC-12; conditions: read-out: Activity
Procedure, shortened: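 PC12 cells were grown in DMEM with 5% FBS, 5% horse serum and 2 mM glutamine at 37 °C, 5% CO2. They were seeded at 5×10^3 cells/well for 24 h, then exposed to 10 µM compound in full medium. Viability was read by MTT (5 mg/mL, 4 h) at 570 nm as % of control absorbance; n = 3.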

Rattus norvegicus [7] = experiment: In vivo neuroprotective activity in iv dosed Sprague-Dawley rat transient middle cerebral artery occlusion model assessed as suppression of neuronal loss in hippocampus measured 24 hrs post reperfusion by nissl staining assay; type: functional, organism-based; procedure, shortened: as §1
Rattus norvegicus [8] = experiment: Anti-ischemia activity in Sprague-Dawley rat transient middle cerebral artery occlusion model assessed as inhibition of cleaved caspase-3 protein expression in hippocampus at 1.5 to 6 mg/kg, iv measured 24 hrs post reperfusion by Western blot analysis relative to vehicle-treated control; type: functional, organism-based
Procedure, shortened: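 Rats underwent 60 min intraluminal right MCA occlusion under chloral hydrate, then reperfusion, with iv saline or drug (1.5, 3.0, 6.0 mg/kg) at reperfusion. At 24 h they were saline-perfused and cortex and hippocampus lysed in RIPA buffer. Protein was BCA-normalized, run on SDS-PAGE and blotted for Bcl-2, Bax, cleaved caspase-3 and β-actin with ECL detection; n = 4.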

In the case of `COc1cc(O)cc2oc(=O)c(N3CCN(C)CC3)c(C)c12`, the Activity (Rattus norvegicus [1]) is reported as “Dose-dependent effect”, the Activity (Rattus norvegicus [2]) is reported as “Dose-dependent effect” and the Tmax [3] is reported as 2 min. It also gave a Vd [4] of 12.3 L, a Cmax [5] of 13300 ng/mL and a viability at 10 µM [6] of 101%. The Activity (Rattus norvegicus [7]) was “Dose-dependent effect” and the inhibition (Rattus norvegicus [8]) was “Active”.
